The results in this text go back to ChEMBL document CHEMBL1140307, “Design and synthesis of alpha-aryloxyphenylacetic acid derivatives: a novel class of PPARalpha/gamma dual agonists with potent antihyperglycemic and lipid modulating activity” (J Med Chem, 2005).

A word on the pIC50: it is the IC50 on a negative log10 scale, so that one unit is a factor of ten. For orientation: bioavailability means dose-corrected exposure relative to a reference, in per cent. A higher bioavailability goes with good availability. Usually pEC50 stands for the negative decadic logarithm of the EC50, by convention in mol/L. A high value points to a low EC50. A word on the half-life: it is the time in which the quantity being followed falls by half. The term AUC denotes the area under the concentration-time curve, a measure of exposure. High values mean more exposure, low ones less exposure.

For data set [1], the system named is Rattus norvegicus. Nature of the data set: Effect (150 mg/kg) on PPAR gamma- mediated effects measured as change in body weight in rats. Format: functional. Put shortly:
(§1)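 Male Sprague-Dawley rats (about 200 g, n = 6) were fed rodent chow and gavaged once daily for 2 weeks with compound in 0.5% methylcellulose. Body weight was recorded on days 1, 4, 6, 8, 11 and 14. Rats were euthanized with CO2 24 h after the last dose, and BAT, heart and liver were weighed. Blood was taken by heart puncture for hematocrit. Results are mean ± SD versus vehicle.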

The test system of data set [2] is Canis familiaris. Nature of the data set: Percentage change in the serum cholesterol upon administration of compound (10 mpk) in dogs.
The subject of data set [3] is Rattus norvegicus. Nature of the data set: Effect (150 mg/kg) on PPAR gamma- mediated effects measured as change in brown adipose tissue weight in rats. Format: functional. In a few lines:
as §1

The test system of data set [4] is Cricetinae gen. sp. Nature of the data set: Percentage change in the serum triglyceride upon administration of compound (10 mpk) in hamster. Format: functional. In a few lines:
(§2)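 Male Golden Syrian hamsters were fed normal rodent chow and dosed orally once daily with compound. Serum total cholesterol and triglyceride were measured and expressed as percent change versus vehicle controls.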

Data set [5] has as its system Cricetinae gen. sp. Nature of the data set: Percentage change in the serum cholesterol upon administration of compound (10 mpk) in hamster. The format is functional. Put shortly:
as §2

The test system of data set [6] is Rattus norvegicus. Nature of the data set: Effect (150 mg/kg) on PPAR gamma- mediated effects measured as change in hematocrit weight in rats. The format is functional. In a few lines: as §1
In data set [7] the target is T1, Peroxisome proliferator-activated receptor alpha (Homo sapiens, UniProt Q07869).
T1 sequence (Q07869 whole entry): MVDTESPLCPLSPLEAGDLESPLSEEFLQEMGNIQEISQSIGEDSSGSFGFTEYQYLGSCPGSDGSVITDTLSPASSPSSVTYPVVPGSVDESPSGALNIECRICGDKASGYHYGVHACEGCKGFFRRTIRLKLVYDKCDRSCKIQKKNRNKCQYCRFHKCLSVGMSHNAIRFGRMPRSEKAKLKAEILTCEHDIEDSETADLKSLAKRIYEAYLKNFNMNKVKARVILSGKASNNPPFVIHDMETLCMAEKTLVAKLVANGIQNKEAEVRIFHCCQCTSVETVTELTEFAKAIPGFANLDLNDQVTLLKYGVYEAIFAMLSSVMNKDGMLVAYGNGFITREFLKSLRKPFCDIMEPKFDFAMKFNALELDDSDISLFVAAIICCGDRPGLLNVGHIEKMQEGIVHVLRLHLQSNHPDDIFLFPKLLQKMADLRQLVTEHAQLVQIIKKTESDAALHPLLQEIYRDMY
Nature of the data set: In vitro binding affinity for human PPAR alpha.

Data set [8] in a line: Oral bioavailability in dog. Format: ADME, organism-based, Canis lupus familiaris. The conditions noted are these: in vivo. In a few lines:
(§3)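 Male Sprague-Dawley rats (n = 3) and male adult Beagle dogs (n = 4) were fasted overnight. They received either a 2 mg/kg oral gavage dose or a 0.5 mg/kg IV bolus. Blood was drawn into heparin tubes from a femoral arterial cannula (rat) or the jugular vein (dog) at set time points. Plasma was acidified with 0.5 M formate pH 3.0, stored at -70 °C and quantified by LC-MS/MS.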

Data set [9] deals with Rattus norvegicus. Nature of the data set: Effect (150 mg/kg) on PPAR gamma- mediated effects measured as change in liver weight in rats. The format is functional. Put shortly:
as §1

For data set [10], the species on record is Mesocricetus auratus. Nature of the data set: Effect (10 mpk) on serum triglyceride in hamster.
In data set [11] the test system is Cricetinae gen. sp. Nature of the data set: Effect (10 mpk) on serum cholesterol in hamster. The format is functional. Put shortly: (§4)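 Male Golden Syrian hamsters on normal rodent chow, dosed orally with test compound (9 days per table legend). Serum total cholesterol and triglyceride were measured in mg/dL. Values are group means, expressed as % change versus the vehicle-treated control group.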

The target in data set [12] is T2, Peroxisome proliferator-activated receptor gamma (Homo sapiens, UniProt P37231).
T2 sequence (P37231 whole entry): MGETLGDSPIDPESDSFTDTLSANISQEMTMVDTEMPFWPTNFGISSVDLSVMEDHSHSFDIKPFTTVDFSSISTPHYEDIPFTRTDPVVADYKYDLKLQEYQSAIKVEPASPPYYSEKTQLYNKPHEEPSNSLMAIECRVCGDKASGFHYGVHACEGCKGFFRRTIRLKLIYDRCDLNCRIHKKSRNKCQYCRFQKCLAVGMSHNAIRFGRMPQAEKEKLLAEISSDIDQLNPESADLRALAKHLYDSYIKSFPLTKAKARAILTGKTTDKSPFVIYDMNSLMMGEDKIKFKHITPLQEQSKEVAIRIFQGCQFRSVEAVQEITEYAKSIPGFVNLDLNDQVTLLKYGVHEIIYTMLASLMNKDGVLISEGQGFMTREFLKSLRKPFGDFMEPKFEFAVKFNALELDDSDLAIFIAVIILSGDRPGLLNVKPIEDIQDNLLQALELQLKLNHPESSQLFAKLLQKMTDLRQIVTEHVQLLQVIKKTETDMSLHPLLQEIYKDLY
Nature of the data set: Agonist response against human PPAR gamma in transactivation assay. The format is functional.

The nature of data set [13]: Half life when administered intravenously at a dose of 0.5 mg/kg to dogs. The format is ADME, organism-based, Canis lupus familiaris. Also noted: dose 0.5 mg/kg, route intravenous. To be noted: dog, in vivo, iv. In a few lines:
as §3

Data set [14] concerns Rattus norvegicus. Nature of the data set: Effect (150 mg/kg) on PPAR gamma- mediated effects measured as change in heart weight in rats. The format is functional. In a few lines: as §1
Data set [15] addresses T1, Peroxisome proliferator-activated receptor alpha. Nature of the data set: Agonist response against human PPAR alpha in transactivation assay.
Data set [16] can be described thus: Oral bioavailability in rat. Format: ADME, organism-based. The conditions noted are these: in vivo. Put shortly: as §3
A short description of data set [17]: Half life when administered intravenously at a dose of 0.5 mg/kg to rats. To be noted: rat, in vivo, iv. Details: dose 0.5 mg/kg, route intravenous. The format is ADME, organism-based. Put shortly:
as §3

Data set [18] can be described thus: Area under concentration time curve of compound when administered perorally at a dose of 2 mg/kg to dogs. The conditions noted are these: dog, in vivo, po. Format: ADME, organism-based, Canis lupus familiaris. Details: dose 2 mg/kg, route oral. Put shortly:
as §3

The nature of data set [19]: Area under concentration time curve of compound when administered perorally at a dose of 2 mg/kg to rats. Format: ADME, organism-based. Also noted: dose 2 mg/kg, route oral. To be noted: rat, in vivo, po. Put shortly:
as §3

Data set [20] relates to Canis familiaris. Nature of the data set: Percentage change in the serum cholesterol upon administration of compound (100 mpk) in dogs.
Data set [21] deals with Cricetinae gen. sp. Nature of the data set: Percentage change in the serum cholesterol upon administration of compound (100 mpk) in hamster. The format is functional. Put shortly:
as §2

The subject of data set [22] is Cricetinae gen. sp. Nature of the data set: Percentage change in the serum triglyceride upon administration of compound (100 mpk) in hamster. Format: functional. In a few lines: as §2
Data set [23] has as its system Cricetinae gen. sp. Nature of the data set: Effect (100 mpk) on serum cholesterol in hamster. The format is functional. In a few lines: as §4
Data set [24] is filed under the species Mesocricetus auratus. Nature of the data set: Effect (100 mpk) on serum triglyceride in Golden Syrian hamster.
Data set [25] relates to Canis familiaris. Nature of the data set: Percentage change in the serum cholesterol upon administration of compound (20 mpk) in dogs. The format is functional, Canis lupus familiaris. Put shortly: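 Male Beagle dogs were housed individually on a cholesterol-free chow diet, five per group. Baseline serum cholesterol was taken from weekly jugular bleeds before the study. Compound suspended in 0.5% methylcellulose was gavaged daily for 2 weeks. Serum cholesterol was measured during and after dosing and reported as mean percent change (n = 5).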

Data set [26] deals with Cricetinae gen. sp. Nature of the data set: Effect (3 mpk) on serum cholesterol in hamster. The format is functional. In a few lines:
as §4

The subject of data set [27] is Cricetinae gen. sp. Nature of the data set: Percentage change in the serum triglyceride upon administration of compound (3 mpk) in hamster. Format: functional. In a few lines:
as §2

The species named for data set [28] is Mesocricetus auratus. Nature of the data set: Effect (3 mpk) on serum triglyceride in hamster.
In data set [29] the test system is Cricetinae gen. sp. Nature of the data set: Percentage change in the serum cholesterol upon administration of compound (3 mpk) in hamster. The format is functional. Put shortly: as §2
Data set [30] has as its target T2, Peroxisome proliferator-activated receptor gamma. Nature of the data set: In vitro binding affinity for human PPAR gamma.

pEC50, pIC50: −log10 of the molar value. Where “and” joins values, the source holds several entries; their conditions need not be identical. Equal entries are not always repeated.

`CCCc1cc2c(=O)n(C)oc2c(CCC)c1O[C@H](C(=O)O)c1ccc(C(C)C)cc1` showed a Body weight with Rattus norvegicus [1] of 278 g. Further, the Change is on record as -17.3% in the data set on Canis familiaris [2], -9% in the data set on Cricetinae gen. sp. [4] and -17% in the data set with Cricetinae gen. sp. [5]. In the data set on Rattus norvegicus [3], this compound gave a BAT of 0.24 g. In the data set with Rattus norvegicus [6], this compound displayed a Hematocrit of 45.7%. For the same compound, the pIC50 in data set [7] was 7.13. Besides, the bioavailability in data set [8] and in [16] was 73% in each case. Moreover, the Liver weight in the data set with Rattus norvegicus [9] is 20.3 g. The Triglyceride level in the data set listed under Mesocricetus auratus [10] came out at 303 mg/dL. For the same compound, the Cholesterol level in the data set on Cricetinae gen. sp. [11] is 106 mg/dL. Also, the results for the pEC50 in data set [12] and in [15] were 6.41 and 6.17, respectively. Further, the half-life was 1.6 h in [13] and 7.2 h in data set [17]. The Heart weight in the data set with Rattus norvegicus [14] turned out to be 1.14 g. Also, the AUC in data set [18] turned out to be 26.9 µM·h; in data set [19], 67.5 µM·h.
For `CC(C)OC(=O)C(C)(C)Oc1ccc(C(=O)c2ccc(Cl)cc2)cc1` [FENOFIBRATE], the Change in the data set with Canis familiaris [20] is on record as -23.5%; in the data set with Cricetinae gen. sp. [21] it was -29%; with Cricetinae gen. sp. [22], -26%; in the data set on Canis familiaris [25], -4.7%. This compound gave a Cholesterol level in the data set with Cricetinae gen. sp. [23] of 91 mg/dL. This compound also returned a Triglyceride level in the data set listed under Mesocricetus auratus [24] of 244 mg/dL.
Regarding `CCCc1cc(C(=O)CC)cc(CCC)c1O[C@H](C(=O)O)c1ccc(C(C)C)cc1`, the Cholesterol level in the data set with Cricetinae gen. sp. [26] came out at 88 mg/dL; in the data set with Cricetinae gen. sp. [11], 86 mg/dL. The Change was -22% with Cricetinae gen. sp. [27]; -33% and -29% and -17.5% in the data set on Cricetinae gen. sp. [5]; -32% in the data set with Cricetinae gen. sp. [29]. Besides, the pIC50 is 7.64 in [7] and 7.12 in data set [30]. The results for the bioavailability in data set [8] and in data set [16] were 85% and 65%, respectively. Further, the Triglyceride level in the data set listed under Mesocricetus auratus [28] was 259 mg/dL; in the data set on Cricetinae gen. sp. [11], 236 mg/dL. Also, the values for the pEC50 in data set [12] and in data set [15] were 6.82 and 7.25, respectively. The half-life in data set [13] was 2.5 h; in [17], 6.1 h. Further, the area under the curve (AUC) in data set [18] came to 70.5 µM·h; in data set [19], 154 µM·h.
